Measurements pooled from the literature.
Target: Serine/threonine-protein kinase 16 (STK16, Homo sapiens, UniProt O75716)

Structure (SMILES) | read-out | technique | concentration | remaining binding
CNC(=O)Nc1ccc2c(c1)CC[C@@]21OC(=O)N(CC(=O)N(Cc2ccc(F)cc2)[C@@H](C)C(F)(F)F)C1=O | cell-free assay | competition with immobilised ligand | 1 µM | 84%
CC1CCCN1c1nccc(-c2cnn3ncccc23)n1 (stereo not drawn) | binding |  | 1 µM | 86%
O=C(c1ccc(Nc2nccc(-c3cc4ccccc4s3)n2)cc1)N1CCC(N2CCCC2)CC1 | binding | competition with immobilised ligand | 1 µM | 18%
COc1ncc2cc3ccccc3nc2c1C#N | cell-free assay | competition with immobilised ligand | 5 µM | 90%
COc1ccc2cc(OCC3(C(=O)O)CN(C(=O)c4ccc(F)cc4)C3)ccc2c1 | cell-free assay | competition with immobilised ligand | 1 µM | 88%
CN(C)c1ncc(F)c(-c2cnn3ncccc23)n1 | binding |  | 1 µM | 87%
CCCOc1ccc([C@H]2[C@H](C(=O)O)[C@@H](c3ccc4c(c3)OCO4)CN2CC(=O)Nc2c(CC)cccc2CC)cc1 | cell-free assay | competition with immobilised ligand | 1 µM | 72%
N[C@@H]1CCN(c2nccc(-c3cnn4ncccc34)n2)C1 | binding |  | 1 µM | 100%
FC(F)(F)Oc1cccc(-c2cnc3ccc(-c4ccncc4)nn23)c1 | binding | competition with immobilised ligand | 5 µM | 40%
Cc1cnc(Nc2ccc(C(=O)N3CCC(N4CCCC4)CC3)cc2)nc1-c1cc2ccccc2s1 | binding | competition with immobilised ligand | 1 µM | 3.4%
CN(C)CC#Cc1ccc(OCCCc2sc(N3CCc4cccc(C(=O)Nc5nc6ccccc6s5)c4C3)nc2C(=O)O)c(F)c1 | cell-free assay | competition with immobilised ligand | 1 µM | 92%
COc1cc(Nc2nccc(-c3cnn4nc(OC)ccc34)n2)cc(C(F)(F)F)c1 | binding | competition with immobilised ligand | 1 µM | 53%
CN(C)C(=O)Cn1cc(-c2nc([C@@](C)(c3ccc(-c4cnc(N)nc4)cc3)C3CC3)no2)cn1 | cell-free assay | competition with immobilised ligand | 1 µM | 100%
c1cnn2ncc(-c3ccnc(N4CCC45COC5)n3)c2c1 | binding |  | 1 µM | 78%
c1cncc(-c2cccc(Nc3nccc(NC4CCCCC4)n3)c2)c1 | binding | competition with immobilised ligand | 10 µM | 42%
O=C(NCC1CCOCC1)c1n[nH]cc1NC(=O)c1c(F)cccc1F | binding | competition with immobilised ligand | 1 µM | 91%
COc1cnc(Nc2cccc(S(N)(=O)=O)c2)nc1N1CCN(c2ccccc2)C(=O)C1 | binding | competition with immobilised ligand | 1 µM | 30%
O=C(NCCCN1CCOCC1)c1ccc(Nc2nccc(-c3cc4ccccc4s3)n2)cc1 | binding | competition with immobilised ligand | 1 µM | 32%
CCc1ccccc1C(=O)Nc1n[nH]c2c(C)c(F)c(C3C(C#N)=C(C)N(C)C(C)=C3C#N)cc12 | cell-free assay | competition with immobilised ligand | 1 µM | 79%
Cc1cnn2ncc(-c3ccnc(N(C)C)n3)c2c1 | binding |  | 1 µM | 91%
Nc1ncc2c(n1)-c1c([nH]c3ccc(C#CC4CC4)cc13)CCCC2 | binding | competition with immobilised ligand | 1 µM | 100%
